Measurements gathered from unrelated publications.
Protocols differ between the studies behind these lines.
Target: Serine/threonine-protein kinase PAK 6 (PAK6, Homo sapiens, UniProt Q9NQU5)

The remaining activity of `COc1cc(Cl)c(C(=O)N[C@@H](CN[C@H]2CC[C@@H](N)CC2)Cc2ccc(C#N)cc2)cc1-c1ccc(CN[C@H](C)c2ccc(C)cc2)o1` is reported as 95% (enzyme activity; inhibitor; 1 µM).
For `CCCOc1ccc([C@@H]2[C@@H](C(=O)O)[C@H](c3ccc4c(c3)OCO4)CN2CC(=O)Nc2c(CC)cccc2CC)cc1`, the remaining binding was 83% (cell-free assay; competition with immobilised ligand; 1 µM).
With `CC(C)(O)[C@H]1CC[C@H](Nc2ccc3ncc(-c4cccc(C(F)(F)F)c4)n3n2)CC1` the remaining activity was 101% (enzyme activity; inhibitor; 1 µM).
`Cc1ccc(NC(=O)c2ccc(C)c(C(F)(F)F)c2)cc1C#Cc1nn(C2CCC(O)CC2)c2ncnc(N)c12` (centres unmarked) has a remaining signal of 92% (cell-free assay; 10 µM).
`COc1cc(/C=C/C(=O)CC(=O)/C=C/c2ccc(O)c(OC)c2)ccc1O` gave an activity vs control of 82% (enzyme activity; inhibitor; 1 µM).
With `CS(=O)(=O)NCC[C@H](NC(=O)c1cncc2c1cnn2-c1ccc(F)cc1)c1ccnc(S(C)(=O)=O)c1` the remaining binding was 100% (cell-free assay; competition with immobilised ligand; 1 µM).
The remaining activity of `CC(C)(C)c1nc(-c2cccc(NS(=O)(=O)c3c(F)cccc3F)c2F)c(-c2ccnc(N)n2)s1` is reported as 79% (enzyme activity; inhibitor; radiometric; 1 µM).
The remaining signal of `O=C1NC(=O)c2cc(Nc3ccc(F)cc3)c(Nc3ccc(F)cc3)cc21` is reported as 106% (cell-free assay; 0.5 µM).
`CCCS(=O)(=O)Nc1ccc(F)c(C(=O)c2c[nH]c3ncc(-c4ccc(Cl)cc4)cc23)c1F` has an inhibition of under 20% (enzyme activity; inhibitor; 1 µM).
For `O=C(NCc1ncc(C(F)(F)F)cc1Cl)c1ccc2c(c1)C1(CCS(=O)(=O)CC1)[C@@H](C1CC1)N2S(=O)(=O)c1ccc(F)cc1`, the remaining binding was 100% (cell-free assay; competition with immobilised ligand; 1 µM).
For `N[C@H]1CCN(c2nccc(-c3cnn4ncccc34)n2)C1`, the remaining binding was 87% (binding; 1 µM).
`CSc1cccnc1N1CCN(Cc2nc3ccccc3[nH]2)CC1` gave a remaining binding of 100% (cell-free assay; competition with immobilised ligand; 1 µM).
With `COc1cc(Nc2cnc(C#N)c(O[C@H](C)CN(C)C)n2)ncc1-c1cnn(C)c1` the remaining activity was 77% (enzyme activity; inhibitor; radiometric; 1 µM).
`COc1cc2ncnc(Nc3ccc(Oc4ccccc4)c(C)c3C)c2cc1OC` gave an inhibition of -6% (enzyme activity; inhibitor; 1 µM).
`Nc1nc(Nc2ccc(S(N)(=O)=O)cc2)nn1C(=O)c1c(F)cccc1F` has a remaining signal of 101% (cell-free assay; 0.5 µM).
With `Oc1cccc(-c2nc(N3CCOCC3)c3oc4ncccc4c3n2)c1` the remaining activity was 108% (enzyme activity; inhibitor; 10 µM).
`Cc1ccc(Nc2nccc(N(C)c3ccc4c(C)n(C)nc4c3)n2)cc1S(N)(=O)=O` gave a remaining signal of 105% (cell-free assay; inhibitor; 0.5 µM).
`Cc1ccc(C(=O)Nc2ccc(CN3CCN(C)CC3)c(C(F)(F)F)c2)cc1C#Cc1cnc2cccnn12` has a remaining activity of 84% (enzyme activity; inhibitor; 23.5 nM).
`CC(C)(C)C(=O)c1sc(NC2CCCCC2)nc1N` gave a remaining activity of 98% (enzyme activity; inhibitor; 10 µM).
The inhibition of `CNC(=O)c1cc(Oc2ccc(NC(=O)Nc3ccc(Cl)c(C(F)(F)F)c3)cc2)ccn1` is reported as -33% (enzyme activity; inhibitor; 0.3 µM).
`CCCOc1ccc(OC)c(F)c1C(=O)c1ccc(C(=O)N[C@@H]2CNC[C@H]2NC(=O)c2ccc3[nH]ncc3c2)cc1` has a remaining activity of 68% (enzyme activity; inhibitor; 10 µM).
For `CC(C)(O)c1cncc(-c2nc3ccc(F)cc3n2C2CC2)c1`, the remaining binding was 100% (cell-free assay; competition with immobilised ligand; 1 µM).
`FC(F)(F)Oc1cccc(-c2cnc3ccc(-c4ccncc4)nn23)c1` gave an activity vs control of 90% (enzyme activity; inhibitor; radiometric; 5 µM).
The remaining binding of `CCS(=O)(=O)c1cc2cc(C[C@@](O)(CC(C)(C)c3ccc(F)cc3C(N)=O)C(F)(F)F)[nH]c2cn1` is reported as 77% (cell-free assay; competition with immobilised ligand; 1 µM).
`CCN(CC)CCNC(=O)c1c(C)[nH]c(/C=C2\C(=O)Nc3ccc(F)cc32)c1C` gave an inhibition of 29% (enzyme activity; inhibitor; 10 µM).
`CCOCCn1cc(C(=O)Nc2ccc(-n3nc(-c4cccnc4)cc3C(F)(F)F)cn2)ccc1=O` has a remaining binding of 100% (cell-free assay; competition with immobilised ligand; 1 µM).
`O=C(Nc1cnn(-c2csc(C(=O)NC3COC3)c2)c1)Nc1ccccc1Cl` gave a remaining activity of 131% (enzyme activity; inhibitor; 5 µM).
`O=C(NCCCC1CCCCC1)c1ccc(CNC(=O)c2cnn(-c3ccccc3)c2C(F)(F)F)cc1` has a remaining binding of 100% (cell-free assay; competition with immobilised ligand; 0.1 µM).
With `Cc1ccc(C(=O)NCc2ccsc2)cc1C#Cc1cn(C(C)C)c2ncnc(N)c12` the activity vs control was 108% (enzyme activity; inhibitor; 1 µM).
